Experimental data as given in the RNAGym collection of RNA variant scans (doi:10.1126/science.aae0568).
This sample holds only a part of the variants without activity.

B1: tRNA (parent)
chain: GUUCCGUUGGCGUAAUGGUAACGCGUCUCCCUCCUAAGGAGAAGACUGCGGGUUCGAGUCCCGUACGGAACG

Variants of: B1
Assay: yeast fitness relative to wild type (ratio to wild type); higher = fitter; tRNA-Arg(CCU), competitive growth, 37 C, YPD
Outline: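 Amplicons of the tRNA-Arg(CCU) gene were sequenced, 100-nucleotide paired-end, from the start population and from each end population of a pooled yeast competition. The competition, in six parallel replicates, lasted 24 hours in YPD at 37°C. Fitness relative to wild type was calculated from changes in genotype frequencies. Genotypes had to have ≥ 100 starting reads, and estimates < 0.5 were set to 0.5.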

Variant	yeast fitness
U32C C33U C62U A65G	0.58
C31U G48C G67C	0.649
U32G G39C A43G G52C	0.571
C33G A45U G56C	0.637
C33A A36U C62U	≤ 0.5
U32G A57C C62U	0.555
U32A G38C U47A	≤ 0.5
C33G G38A	0.684
C31U G68C	0.68
C31U G68A	0.883
U32G U35G A36C A37G C61G A70G	≤ 0.5
U32A C34U	0.531
U32A C34A	0.648
C31U G39A G44A C61U	≤ 0.5
C33A A43G A45C C60A	0.564
C33G G39C C55A	≤ 0.5
C33A A36U G63A	≤ 0.5
U32A C34U C61U	0.54
C33A C55G	0.564
C33G C61G	0.815
U32C A42U	0.974
U32G C61U A69C	0.746
U32C G38C G68C	≤ 0.5
U32C A43C C49U	0.648

Variant	yeast fitness
C33A G39C C49U U54A G68A	≤ 0.5
U32C A45G A57U	≤ 0.5
U32A G39A G58A C61A C62G	≤ 0.5
C33A U35G C49U A65U	≤ 0.5
C31U G41C	0.796
U32C A45U G67A	≤ 0.5
C33G G52A G56U	≤ 0.5
U32C A43G A45G	0.608
C33G A45G C55G G56C	≤ 0.5
U32G G56C	≤ 0.5
U32C U35C C49G	0.545
U32C C34U A45U	0.662
U32A U54A	≤ 0.5
C31U G56A	1.04
U32C C46A	0.88
C33G G52A	0.582
C31U G67U A69G	0.747
U32C U35C A40G	≤ 0.5
U32C A40G C62G G68A A69C	≤ 0.5
U32C A45U G52A A70U	≤ 0.5
U32G G39C G52C C61U	≤ 0.5
U32C U54C	0.687
U32G G39C C49U G52C	≤ 0.5
C33G G51A A65C	0.709

Variant	yeast fitness
U32G U35A G38C C46G	≤ 0.5
C33A U35A C62U	0.617
U32C A43C A65U	0.503
C33G G38C C46A	0.551
U32G G68C	0.703
U32G C62U	0.625
U32G C62A	0.512
U32G A57U	0.527
C33A G39C G41C G44C A69C	0.577
C31U G63C	0.766
C33G A57G C61G G63A A65G C66U	≤ 0.5
C33A A37G	0.531
C33A A37C	≤ 0.5
U32C A42U G51C	0.533
U32C C46G U59C G63C G68C	≤ 0.5
C31U U54C	0.82
U32G U59C C61A	≤ 0.5
C33A C34G C60A A70C	≤ 0.5
U32C C49G	1.02
U32C C49A	0.692
C31U G50A A70U	0.677
U32G C33U A36C G56U C66A	≤ 0.5
U32C A37U G52A C66A	≤ 0.5
U32A G39A G63A	≤ 0.5

Variant	yeast fitness
C33A C34G	0.755
C33A C34A	0.621
U32C G39C G50C	≤ 0.5
C31U U53C	0.633
C31U U53A	0.656
C33A A42C A45C U47G	0.515
U32C G38C G50A A70G	≤ 0.5
C31U G50A	0.904
C33A C61A C62U C66U	0.562
U32C G38C G52C	≤ 0.5
C33A U35A A70C	≤ 0.5
U32C C34U G44C	≤ 0.5
C33G A43G U59A	≤ 0.5
C33A C49U G52A A70C	≤ 0.5
C31U G38C G51C C55U	≤ 0.5
C31U G58C C61A A69U	0.505
U32C G41C	0.931
U32A A37C C66U	≤ 0.5
C33A A43C G50A A57U C60G	≤ 0.5
C33A A36C A43U C46G C62G A69U	≤ 0.5
U32A A70U	0.857
U32G C55A A57G	≤ 0.5
U32C C33U A42U A57G	≤ 0.5
U32A G52C C55U C61U C66U	≤ 0.5

Variant	yeast fitness
C31U G39C A40U	0.838
U32C G48C C49U	0.635
U32A C33U U47A	0.54
C33G A40U G56A	≤ 0.5
U32C G48A A70U	0.783
U32C C49U A65G	0.778
U32C C49U A65C	0.793
C31U U47C A65G A69U	≤ 0.5
U32C C55U A69C	0.63
C33G C60A	0.715
C33G C60G	≤ 0.5
U32C A40U C55G	0.703
C31U G38C	0.845
C33G A42U C61G	≤ 0.5
C33G G41A G50A	0.624
U32C C33A	0.628
C33G A36G	0.699
U32C A45U C46G A69C	≤ 0.5
C33G G51C G68A A69C	0.607
U32G A45G U47C C49U A70U	≤ 0.5
C33G A40G C66G	0.698
C31U G44C A65C	0.594
U32A A42C G63C A65U C66U	≤ 0.5
U32C A42G G63A	0.556

Variant	yeast fitness
C33G G41C A43C	≤ 0.5
U32C C55U	0.651
U32C C55A	0.632
C33A U54C C55G	≤ 0.5
U32G A42C	0.62
C31U C62G G68C	0.507
U32A A43G U64G	≤ 0.5
U32G C33G G50A U53G A69G A70C	≤ 0.5
U32C G52A G58C	≤ 0.5
C31U G58A A65C	0.65
C33G A42C C66G A70G	≤ 0.5
U32A C33U A42U C60A	0.595
U32C A43C	0.83
U32A A69U	0.958
U32A A69C	0.882
C33G G52A U64C C66U G67A	≤ 0.5
C33A A40U C55U C62U	≤ 0.5
U32C A36G	0.861
C33G C60A C66G	≤ 0.5
U32C U35A U47C	≤ 0.5
C33G A42U A45G	≤ 0.5
U32G C49G	0.602
C31U U35A G51C	≤ 0.5
U32C A57G	0.861

Variant	yeast fitness
C31U G44C C60U	0.689
C31U G39C G58A	0.552
U32C A37C A57U	≤ 0.5
U32A G58C	0.651
C31U U32C C34A C55U	≤ 0.5
C31U U53A U59A	≤ 0.5
C33G C62A G67C	≤ 0.5
U32C A40G C49G	0.514
U32A G52C	≤ 0.5
C33A A40G	0.683
U32C	0.966
U32A	0.742
U32G	0.664
C33A C34U G52A A57G	≤ 0.5
U32A C33G	0.706
U32G G41C	0.597
U32G A40U U59A	≤ 0.5
U32A A40U	0.774
U32A A40C	0.694
C33G G44A U47C A57G	≤ 0.5
C31U C61U G68C	≤ 0.5
C33G G38C G41C A43C U47G G67C	0.582
C33G C34U A65U	0.629
